From BindingDB's records for doi:10.1021/jm9003297 (University of Bonn, 2009)

What was measured:
P2Y purinoceptor 12 = P2Y purinoceptor 12 (Homo sapiens, UniProt Q9H244); assay: Displacement of [3H]PSB0413 from human platelet P2Y12 receptor
Outline: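 Membranes from outdated human blood-bank platelets (4-5 days post-donation), washed, centrifuged, homogenized, stored at -80 °C. 100 µg protein incubated with 5 nM [³H]PSB-0413 in 50 mM Tris-HCl pH 7.4 for 1 h at rt, then filtered over GF/B. Nonspecific binding with 1 mM ADP. Screen at 10 µM. Ki from curves of 6-7 concentrations over 3 log units. At least three experiments in triplicate.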

[1] = Displacement of [3H]DPCPX from human adenosine A1 receptor expressed in CHO cells assessed as ratio of IC50 in presence of GTP to absence of GTP by GTP shift assay

Chain of P2Y purinoceptor 12 (Q9H244 whole entry): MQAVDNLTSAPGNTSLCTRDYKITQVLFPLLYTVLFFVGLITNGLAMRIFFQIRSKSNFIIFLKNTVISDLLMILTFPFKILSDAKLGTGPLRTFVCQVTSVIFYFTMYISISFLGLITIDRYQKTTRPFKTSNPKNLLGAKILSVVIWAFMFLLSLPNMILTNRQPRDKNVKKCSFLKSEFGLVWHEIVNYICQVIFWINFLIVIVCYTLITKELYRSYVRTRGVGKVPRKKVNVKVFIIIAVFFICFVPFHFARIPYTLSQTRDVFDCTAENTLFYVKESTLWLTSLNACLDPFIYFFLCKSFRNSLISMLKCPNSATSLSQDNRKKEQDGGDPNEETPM

IC50 [1] [µM]	SMILES	Ki (P2Y purinoceptor 12) [µM]
	CN(C)[C@@H]1C(=O)C(C(N)=O)C(=O)[C@@]2(O)C(=O)C3C(=O)c4c(O)ccc(Cl)c4[C@@](C)(O)[C@H]3C[C@@H]12 (stereo partly drawn)	> 10
	CN(C)[C@@H]1C(=O)C(C(N)=O)C(=O)[C@@]2(O)C(=O)C3C(=O)c4c(O)cccc4[C@@](C)(O)[C@H]3C[C@@H]12 (stereo partly drawn) [Achromycin]	> 10
0.76	Nc1c(S(=O)(=O)O)cc(Nc2ccc(Nc3ncccn3)c(S(=O)(=O)O)c2)c2c1C(=O)c1ccccc1C2=O [Disodium 1-amino-4-[4-([1,3]diazine-2-ylamino)-3-sulfophenylamino]-9,10-dioxo-9,10-dihydroanthracene-2-sulfonate]	
